Screening results: PubChem BioAssay, several laboratories
Shown are actives, neighbours in structure and some others; about 4.1% of the full set was active somewhere.
KCNK9 block – KCNK9 potassium channel inhibitors, primary screen, HEK293 cells, thallium flux. Potassium channel subfamily K member 9 (Homo sapiens), Q9NPC2. FluxOR thallium flux fluorescence; active compounds read low. B-score at 10 µM. 310,000 tested, 1.2% active. AID 488922, 2010;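 active = ratio B-score over 3 SD below the library mean, with starting fluorescence within 5 SD of its mean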;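 also: negative B-score means less thallium flux so channel inhibition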
KCNQ1 act – potentiators or activators of KCNQ1 channel, primary screen, cell-based, thallium flux, high-throughput; Potassium voltage-gated channel subfamily KQT member 1 (Homo sapiens), P51787; CHO-K1 KCNQ1, thallium flux FluxOR fluorescence; active compounds read high; B-score at 10 µM; 310,000 tested, 0.35% active; AID 2648, 2010;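 active = fluorescence ratio B-score, a plate-corrected score, at least three library SD, with initial intensity B-score within 5 SD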
Target sequence (P51787 whole entry, looked up): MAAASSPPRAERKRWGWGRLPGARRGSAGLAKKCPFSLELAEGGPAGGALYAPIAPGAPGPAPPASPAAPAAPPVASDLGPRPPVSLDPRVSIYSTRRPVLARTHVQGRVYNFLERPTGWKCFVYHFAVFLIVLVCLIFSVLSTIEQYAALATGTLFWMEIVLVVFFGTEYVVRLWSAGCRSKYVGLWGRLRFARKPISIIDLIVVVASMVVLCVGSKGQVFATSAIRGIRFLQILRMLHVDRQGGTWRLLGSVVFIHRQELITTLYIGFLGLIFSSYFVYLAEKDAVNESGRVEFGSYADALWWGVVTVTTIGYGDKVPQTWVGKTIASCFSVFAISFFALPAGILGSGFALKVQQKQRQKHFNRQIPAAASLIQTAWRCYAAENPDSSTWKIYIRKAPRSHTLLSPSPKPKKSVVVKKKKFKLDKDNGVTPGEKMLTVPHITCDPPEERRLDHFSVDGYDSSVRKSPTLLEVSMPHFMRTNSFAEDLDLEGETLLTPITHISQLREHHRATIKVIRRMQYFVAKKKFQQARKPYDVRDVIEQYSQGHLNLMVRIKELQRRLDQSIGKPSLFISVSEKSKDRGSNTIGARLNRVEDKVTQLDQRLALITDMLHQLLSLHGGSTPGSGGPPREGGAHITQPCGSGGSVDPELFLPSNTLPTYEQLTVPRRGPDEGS
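Assay system: CHO-K1 cells stably expressing KCNQ1; Medium: assay buffer with matched DMSO; Also added: K+/Tl+ depolarizing stimulus; Dosing: single dose; Timing: dye 90 min, compound 20 min, room temperature; Measured by: kinetic FluxOR thallium fluorescence, 10-s 1-Hz baseline, 110-s post-stimulus read; Read-out: peak-minus-minimum fluorescence over initial fluorescence, negative-control normalized, B-scored.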
hERG rescue – hERG rescue from dofetilide block, primary screen, cell-based, CHO-hERG, FluxOR thallium flux, dofetilide IC70 | Voltage-gated inwardly rectifying potassium channel KCNH2 (Homo sapiens), Q12809 | dofetilide IC70 present | activation (rescue from dofetilide block), less the hit threshold, % at 10 µM | 310,000 tested, 0.51% active;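 active = activation above the mean of controls blocked by dofetilide plus 5 SD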;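 also: thallium influx through hERG after potassium depolarization seen as dye fluorescence rise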
Cl transport mod – KCC2 cotransporter modulators, thallium flux, primary screen, cell-based, HEK293 KCC2, FluoZin-2 fluorescence, MLSMR; KCC2 cells, thallium flux FluoZin-2 fluorescence; B-score of Tl+ flux slope (higher = more flux/activation; lower = inhibition) at 10 µM; 190,000 tested, 2.2% active;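 active = thallium flux slope and its plate-corrected score both differing from the plate sample mean at a set confidence after two filtering rounds, in either direction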;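 also: slope of fluorescence scaled to starting intensity during 10 to 20 s after thallium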
KCNK3 block – human KCNK3 channel inhibitors, primary screen, CHO cells, FluxOR thallium flux, B-score; B-score at 10 µM; FluxOR fluorescence; active compounds read low; 340,000 tested, 0.84% active; AID 602410, 2012; Potassium channel subfamily K member 3 (Homo sapiens), O14649;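 active = B-score under library mean minus 4 SD, starting fluorescence ratio at most library mean plus 5 SD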;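 also: more negative B-score means stronger inhibition of thallium flux through KCNK3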
KCNQ1 block – inhibitors of human KCNQ1 channel, primary screen, cell-based, thallium flux, high-throughput; Potassium voltage-gated channel subfamily KQT member 1 (Homo sapiens), P51787; CHO-K1 KCNQ1, FluxOR thallium flux fluorescence; active compounds read high; B-score at 10 µM; 310,000 tested, 1.3% active;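 active = compounds whose thallium flux B-score, printed positive for inhibition, exceeds three library SD while starting fluorescence stays within three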;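 also: channel opened by potassium depolarization with thallium stimulus after 20 min compound exposure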
KCNK9 inh conf – KCNK9 potassium channel inhibitors, confirmation, HEK293 cells, thallium flux, duplicate; AID 492992, 2010; 4,900 tested, 43% active; inhibition, % at 10 µM; shares compounds with KCNK9 block; FluxOR thallium flux fluorescence;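 active = thallium signal inhibited by more than 5 SD of the compound-free buffer control wells, on both duplicate plates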
Kir2-1 spec – mouse Kir2.1 channel inhibition, confirmation, selectivity assay for KCNK9 modulator project, cell-based, HEK293, thallium flux. inhibition, % at 10 µM. Kir2.1 cells, FluxOR thallium flux fluorescence. shares compounds with KCNK9 block. 4,900 tested, 4% active;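 active = thallium signal drop more than 5 SD beyond the mean of the no-compound control wells, seen in both duplicate plates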;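 also: signal is fluorescence rise after thallium addition divided by baseline fluorescence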
KCNK9 uninduced – thallium flux in non-induced HEK293 cells, confirmation, counter-screen for KCNK9 inhibitor project, cell-based, second counter screen, non-induced KCNK9-HEK293; inhibition, % at 10 µM; shares compounds with KCNK9 block; 4,900 tested, 40% active; FluxOR thallium flux;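 active = thallium signal drop beyond 5 SD of the untreated control mean, on both duplicate plates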
Of the large screens only hits and unclear results are named; the others gave an inactive call (follow-up assays come after a bar, where shown).

CCOc1ccc(CCNC(=O)CSc2nn(-c3ccc(C)c(Cl)c3)c(=S)s2)cc1OCC	none | KCNK9 inh conf inactive | Kir2-1 spec inactive | KCNK9 uninduced inactive
COc1ccccc1NC(=O)c1ccc(S(=O)(=O)NCc2ccco2)cc1	none (no result: Cl transport mod)
N#Cc1ccsc1NC(=O)CCc1ccccc1	none
Cc1ccc(S(=O)(=O)N2CCOCC2)cc1NC(=O)CN1C(=O)NC(C)(c2ccc(Cl)cc2Cl)C1=O (centres undefined)	none (no result: KCNK9 block, KCNQ1 act, hERG rescue, Cl transport mod, KCNQ1 block)
CCCn1c(=O)c(C(=O)NNC(=O)c2ccc(Cl)cc2Cl)c(O)c2ccccc21	none (no result: Cl transport mod)
CC(=O)c1ccc(N2CCN(C(=O)/C=C/c3ccc(S(=O)(=O)N4CCOCC4)cc3)CC2)cc1	none
Cc1noc(C)c1S(=O)(=O)Nc1ccc(O)c2c(=O)cc(-c3ccccc3Cl)oc12	none | KCNK9 inh conf inactive | Kir2-1 spec inactive | KCNK9 uninduced inactive
Cc1ccc(NS(=O)(=O)c2ccc(Cl)s2)nc1	none (no result: Cl transport mod)
CCOC(=O)C1=C(O)/C(=C/c2cc(OC)c(O)c(OC)c2)SC1=Nc1ccc(OC)cc1	KCNK9 block -9.9 | KCNK9 inh conf inactive | Kir2-1 spec inactive | KCNK9 uninduced inactive
CN(C(=O)c1cc2c(=O)n3ccccc3nc2n1C)C1CCCCC1	none (no result: Cl transport mod)
CCCN1CCC(=O)N([C@H](CO)CC(C)C)CC1	none (no result: Cl transport mod)
COc1ccc(NC(=O)CN(C)C(=O)/C=C/c2cn(-c3ccccc3)nc2-c2cccs2)cc1	none (no result: Cl transport mod)
C/C(=C\c1ccccc1)C(=O)N1CCN(c2cccc(C(F)(F)F)c2)CC1	none | KCNK9 inh conf inactive | Kir2-1 spec inactive | KCNK9 uninduced inactive
CCSc1nc(N2CCCCC2)c2c(c1C#N)CCCC2	KCNK9 block -12.5 | KCNK9 inh conf 57.0% | Kir2-1 spec inactive | KCNK9 uninduced 45.5%
CCOc1ccccc1CNC(=O)c1cc2oc3ccccc3c2n1CC	KCNK9 block -9.1 (no result: Cl transport mod) | KCNK9 inh conf 50% | Kir2-1 spec inactive | KCNK9 uninduced 30%
CC1CCc2c(sc(NS(=O)(=O)c3ccccc3)c2C(=O)OC(C)C)C1 (centres undefined)	KCNQ1 act 26, Cl transport mod 10.2 | KCNK9 inh conf inactive | Kir2-1 spec inactive | KCNK9 uninduced inactive
CC(=O)Nc1ccc(NC(=O)Cc2ccc(S(=O)(=O)N3CCCCC3)cc2)cc1	none (no result: KCNK9 block, KCNQ1 act, hERG rescue, Cl transport mod, KCNQ1 block)
CC1=NN(c2ccccc2)C(=O)/C1=C\c1ccc(Oc2ccc([N+](=O)[O-])cc2[N+](=O)[O-])cc1	none | KCNK9 inh conf inactive | Kir2-1 spec inactive | KCNK9 uninduced inactive
O=C1CC2CCCN2C=C1I (centres undefined)	none (no result: KCNK9 block, KCNQ1 act, hERG rescue, Cl transport mod, KCNQ1 block)
CCSC(C)CC1CC(=O)CC(=O)C1 (centres undefined)	none
CC(C)C[C@@H](CN1CCC[C@@H]1CN1C(=O)C(=O)NC[C@@H]1Cc1ccccc1)N1C[C@H](Cc2ccccc2)N(CC2CCCCCC2)C(=O)C1=O	none (no result: KCNK9 block, KCNQ1 act, hERG rescue, Cl transport mod, KCNQ1 block)
COCCOC(=O)c1c(NC(=O)COC(=O)c2ccc(C)o2)sc(C(N)=O)c1C	none (no result: KCNK9 block, KCNQ1 act, hERG rescue, Cl transport mod, KCNQ1 block)
Cc1ccc(CNC(=O)C2CCCN(S(=O)(=O)N3CC(C)CC(C)C3)C2)cc1 (centres undefined)	none (no result: Cl transport mod) | KCNK9 inh conf inactive | Kir2-1 spec inactive | KCNK9 uninduced inactive
O=C1CCC(/C=C/c2ccccc2)=NN1Cc1ccc(F)cc1	none (no result: Cl transport mod) | KCNK9 inh conf inactive | Kir2-1 spec inactive | KCNK9 uninduced inactive
O=C(CN1CCN(S(=O)(=O)c2ccccc2)CC1)N1CCc2ccccc21	none (no result: KCNK9 block, KCNQ1 act, hERG rescue, Cl transport mod, KCNQ1 block)
Nc1ccc2c3c(cccc13)C(=O)N(c1ccccc1)C2=O	none
COc1cccc(COC(=O)C2CCN(S(=O)(=O)c3ccc(C)cc3C)CC2)c1OC	none (no result: Cl transport mod) | KCNK9 inh conf inactive | Kir2-1 spec inactive | KCNK9 uninduced inactive
O=C(COc1ccc2ccccc2c1)Nc1cccc2cccnc12	KCNK9 block -8.7 | KCNK9 inh conf 46% | Kir2-1 spec inactive | KCNK9 uninduced 39%
C=CC(=O)N1c2ccccc2Sc2ccc(NC(=O)OCC)cc21	none
CCn1cnc2c1c(=O)n(Cc1csc(-c3ccccc3)n1)c(=O)n2Cc1ccccc1	none (no result: Cl transport mod) | KCNK9 inh conf inactive | Kir2-1 spec inactive | KCNK9 uninduced inactive
O=C(Cc1ccc(NC(=O)C2CCCN(C(=O)C3CCC3)C2)cc1)Nc1cccc(C(=O)N2CCCCC2)c1 (centres undefined)	none (no result: KCNK9 block, KCNQ1 act, hERG rescue, Cl transport mod, KCNQ1 block)
CC(=O)OCC(=O)C1(O)CCC2C3CCC4C(OC(C)=O)C(=O)CCC4(C)C3C(=O)CC21C (centres undefined)	none (no result: KCNK9 block, KCNQ1 act, hERG rescue, Cl transport mod, KCNQ1 block)
Cn1c(=O)c2c(SCC(=O)N3CCOCC3)nc(-c3ccccc3Cl)nc2n(C)c1=O	none (no result: Cl transport mod)
Cc1nn(C(C)C)c(C)c1CN1CCCC(C(=O)c2cccc(OC(C)C)c2)C1 (centres undefined)	none | KCNK9 inh conf inactive | Kir2-1 spec inactive | KCNK9 uninduced inactive
COc1ccc([N+](=O)[O-])cc1NC(=O)C(C)N(C)Cc1ccc(Br)cc1 (centres undefined)	KCNK9 block -8.6 | KCNK9 inh conf 31% | Kir2-1 spec inactive | KCNK9 uninduced 38%
CC[C@@H]1CCCCc2ccccc2[C@H](C(=O)C[C@H](O)CC(C)=O)OC1=O	none (no result: KCNK9 block, KCNQ1 act, hERG rescue, Cl transport mod, KCNQ1 block)
CCOC(=O)C1(Cc2ccccc2C(F)(F)F)CCN(Cc2ccc(COC)o2)CC1	none | KCNK9 inh conf inactive | Kir2-1 spec inactive | KCNK9 uninduced inactive
Cc1ccc(NC(=O)COC(=O)Cc2ccc(Br)cc2)cc1S(=O)(=O)N1CCOCC1	none (no result: KCNK9 block, KCNQ1 act, hERG rescue, Cl transport mod, KCNQ1 block)
CCc1cc(=O)oc2cc(OCc3ccc(C(=O)O)o3)ccc12	none (no result: Cl transport mod)
O=C(NCC1CCCO1)c1ccc(Br)c(S(=O)(=O)N2CCOCC2)c1 (centres undefined)	none (no result: KCNK9 block, KCNQ1 act, hERG rescue, Cl transport mod, KCNQ1 block)
COc1ccccc1NS(=O)(=O)c1ccc(C)c(NS(=O)(=O)c2cc(NC(C)=O)ccc2OC)c1	none (no result: KCNK9 block, KCNQ1 act, hERG rescue, Cl transport mod, KCNQ1 block)
CCOc1ccc(/C(O)=C2/C(=O)C(=O)N(c3ccccn3)C2c2ccc(F)cc2)c(C)c1 (centres undefined)	none (no result: Cl transport mod)
O=C(c1ccncc1)N(Cc1ccco1)Cc1cc2ccccc2[nH]c1=O	none
COc1cc(OC)cc(C(=O)N[C@H](C(=O)N2CCc3ccccc32)C(C)C)c1	KCNK9 block -11 | KCNK9 inh conf 71% | Kir2-1 spec inactive | KCNK9 uninduced 31%
CCOc1cc(S(=O)(=O)Nc2ccc(CC)cc2)ccc1Cl	none | KCNK9 inh conf inactive | Kir2-1 spec inactive | KCNK9 uninduced inactive
